# The list is not random: actives were taken first. Their share in the collection is about 3.4%.
# IMP-1 inh – inhibitors of Pseudomonas aeruginosa IMP-1 metallo-beta-lactamase | purified IMP-1, nitrocefin hydrolysis, epi-absorbance fluorescence | inhibition, % at 5.6 µM | 290,000 compounds, 0.45% hits;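 active = inhibition above the mean plus 3 SD of all compounds in the same screening run, cut at about 4.5% in these data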
#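 Assay system: purified recombinant IMP-1 beta-lactamase. Input: IMP-1 0.2 nM before substrate addition. Buffer or medium: Zinc- and detergent-supplemented HEPES buffer, pH 7.1. Schedule: 25 °C, 15 min preincubation, 25 min reaction. Signal: Epi-absorbance fluorescence, 480 nm excitation, 530 nm emission. Evaluation: percent inhibition from optical density relative to buffer-blank wells.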
# ANO1 activ – mouse TMEM16A channel activation, primary screen | HEK293 TMEM16A/YFP-H148Q/I152L, iodide quench fluorescence; stronger effect = lower value | 340,000 compounds, 0.3% hits | B-score at 10 µM;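 active = fluorescence-ratio B-score plate-corrected deviation score at least 3 library SD below zero, with starting fluorescence score within 5 deviations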;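 note: channel opened by trigger with iodide after compound preincubation; score built on the fluorescence ratio of max minus min over baseline; more negative score means more quench and so TMEM16A activation or potentiation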
# TMEM16A inh – mouse TMEM16A channel inhibition, primary screen; Q8BHY3; HEK293 TMEM16A/YFP iodide influx fluorescence, ionomycin; normalized B-score (activity score, 25-100; higher = stronger inhibition) at 10 µM; 310,000 compounds, 1.2% hits; AID 588511;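 active = ratio plate-corrected score three or more library SD toward inhibition, starting fluorescence score within five deviations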;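 note: score derived from kinetic fluorescence span divided by baseline fluorescence per well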
# VIM-2 inhibitor – inhibitors of Pseudomonas aeruginosa VIM-2 metallo-beta-lactamase; 290,000 compounds, 0.89% hits; inhibition, % at 5.6 µM; purified VIM-2, nitrocefin hydrolysis, epi-absorbance fluorescence;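 active = inhibition above the mean of all tested compounds plus 3 SD, cutoff set per screening run, cut at about 7.5% in these data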;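 note: red hydrolysis product quenches plate fluorescence so inhibitors raise well fluorescence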
# CHT allo act – allosteric activators of human choline transporter CHT | CHT-expressing cells, membrane potential dye, choline EC20; stronger effect = higher value; LV-AA mutant CHT in HEK293 cells | AID 488977 | Q9GZV3 | B-score at 10 µM | 310,000 compounds, 0.49% hits;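 active = initial fluorescence not abnormally high and integrated response B-score, plate-corrected, over 3 SD above library mean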
# CHT inh – inhibits the human high affinity choline transporter | 310,000 compounds, 0.86% hits | Q9GZV3 | B-score at 10 µM | CHT-expressing cells, membrane potential dye, choline response; stronger effect = lower value;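 active = B-score over 3 SD under the library average, and starting fluorescence ratio not unusually high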;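 note: choline stimulus applied at its EC90 after an EC20 pre-addition; B-score computed on integrated fluorescence ratio after choline addition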
# CHT act confirm – human CHT activation, confirmatory screen; shares compounds with CHT allo act; activation, % at 10 µM; CHT-expressing cells, membrane potential dye fluorescence (FDSS); % of choline EC20–EC90 response window; HEK293 expressing CHT LV-AA mutant; choline added at its EC20; AID 504833; 2,500 compounds, 91% hits;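 active = primary screen active, with duplicate mean activation above negative control mean plus 3 SD, cut at about 11% in these data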
# HEK293 MP dye – counter-screen for CHT activators: effect in parental HEK293 cells; AID 623908; shares compounds with CHT allo act; ratio readout change at 10 µM, hits read low; membrane potential dye fluorescence (FDSS); measured after EC20 choline addition; 2,500 compounds, 62% hits;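 active = duplicate-averaged ratio beyond 3 SD from buffer wells, up or down, though filed actives are nearly all decreases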
# TMEM16A reconf – TMEM16A (mouse) chloride channel inhibition, re-confirmation; shares compounds with TMEM16A inh; HEK293 TMEM16A/YFP-H148Q, iodide quench fluorescence; ionomycin added to raise cell calcium; inhibition, % at 10 µM; 2,300 compounds, 39% hits;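 active = mean duplicate percent inhibition, scaled so buffer wells are 0 and the reference blocker 100, over three buffer SD above buffer mean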
# TMEM16A Ca cntr – alters calcium mobilization in TMEM16A HEK293 cells, counter-screen; shares compounds with TMEM16A inh; TMEM16A/YFP HEK293, Fluo4 calcium mobilization; calcium response (% of ionomycin), % at 10 µM; 2,300 compounds, 2% hits; AID 652231;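 active = duplicate-averaged calcium signal over 20% of the ionomycin maximum, relative to buffer baseline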;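 note: each well's signal is peak minus trough fluorescence divided by its pre-addition baseline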
# YFP-HEK293 quench – parental YFP-HEK293 iodide quench counter-screen activity; 2,300 tested, under 10 active; shares compounds with TMEM16A inh; ionomycin; AID 652233; YFP ratio F(max-min)/F0 at 10 µM;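 active = yellow fluorescent protein signal ratio exceeding the buffer control mean by over 5 SD of those controls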;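 note: ratio is mean of duplicate wells from kinetic YFP trace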
# ClC-1 inh – rat ClC-1 inhibition, TMEM16A specificity screen; shares compounds with TMEM16A inh; 2,300 tested, under 10 active; CHO ClC-1-YFP, iodide influx fluorescence quench; iodide control reads 0, buffer control 100; ratio percent, % at 10 µM;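 active = duplicate-mean ratio percent above the mean of iodide-only control wells, which defines zero, plus 5 of their SD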;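 note: higher percent means stronger block of ClC-1 iodide influx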
# Target sequence (P35524 whole entry, looked up): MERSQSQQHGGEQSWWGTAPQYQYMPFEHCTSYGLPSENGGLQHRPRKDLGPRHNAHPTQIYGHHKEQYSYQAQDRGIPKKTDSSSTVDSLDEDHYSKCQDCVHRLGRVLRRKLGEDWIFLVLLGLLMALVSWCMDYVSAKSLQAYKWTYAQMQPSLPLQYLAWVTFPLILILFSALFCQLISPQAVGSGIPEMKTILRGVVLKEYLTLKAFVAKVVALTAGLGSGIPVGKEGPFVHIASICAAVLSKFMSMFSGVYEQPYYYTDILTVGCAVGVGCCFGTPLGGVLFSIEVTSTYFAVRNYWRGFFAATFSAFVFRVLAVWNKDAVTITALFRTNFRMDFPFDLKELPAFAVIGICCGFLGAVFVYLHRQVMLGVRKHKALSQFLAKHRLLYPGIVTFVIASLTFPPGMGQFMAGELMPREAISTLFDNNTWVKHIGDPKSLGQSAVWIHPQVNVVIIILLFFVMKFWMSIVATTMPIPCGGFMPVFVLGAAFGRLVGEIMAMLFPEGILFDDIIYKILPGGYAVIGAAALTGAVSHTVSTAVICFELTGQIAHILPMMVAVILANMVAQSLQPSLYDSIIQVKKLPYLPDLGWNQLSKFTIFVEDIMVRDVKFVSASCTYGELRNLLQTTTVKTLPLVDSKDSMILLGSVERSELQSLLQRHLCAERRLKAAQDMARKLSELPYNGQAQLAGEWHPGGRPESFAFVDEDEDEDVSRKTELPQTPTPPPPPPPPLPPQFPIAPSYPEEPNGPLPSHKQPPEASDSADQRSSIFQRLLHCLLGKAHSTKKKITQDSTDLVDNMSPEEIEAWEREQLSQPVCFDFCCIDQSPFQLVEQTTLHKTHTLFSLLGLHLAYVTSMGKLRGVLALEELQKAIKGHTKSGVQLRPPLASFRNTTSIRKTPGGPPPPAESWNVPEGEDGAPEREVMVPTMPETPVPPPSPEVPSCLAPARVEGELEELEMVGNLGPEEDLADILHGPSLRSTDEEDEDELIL
# A number is an active result; 0 = inactive; - = no result given.
SMILES,IMP-1 inh,ANO1 activ,TMEM16A inh,VIM-2 inhibitor,CHT allo act,CHT inh,CHT act confirm,HEK293 MP dye,others
COc1cc2c(ccc3c4cc(OC)c(OC)cc4c[n+](C)c23)cc1O,-,0,-,-,-,-,-,-,
CC(C)CNC(=O)c1c(N)n(Cc2ccco2)c2nc3ccccc3nc12,0,0,0,0,0,0,-,-,TMEM16A reconf=18.0%;TMEM16A Ca cntr=0;YFP-HEK293 quench=0;ClC-1 inh=0
Cc1ccc(S(=O)(=O)N(C)N=O)cc1,-,0,0,-,0,0,-,-,
C[n+]1c2ccccc2nc2ccc(NCCO)cc21,0,0,0,0,0,0,-,-,
CC(=O)c1cn(Cc2ccc(F)cc2)c2ccccc12,0,0,0,0,0,0,-,-,
CN1CC=C(/C=C/c2ccc(-c3ccccc3)cc2)CC1,0,-,0,0,0,0,-,-,
COC1C(O)C(C)OC(OC2C(Oc3cccc4c(O)c5c(=O)oc6ccc(C)c7c(=O)oc(c34)c5c67)OC(C)C(O)C2O)C1O (stereo not given),-,0,-,-,-,-,-,-,
CCOC(=O)c1c(-c2ccc(OC)cc2)oc2ccc(OC(=O)N(C)C)cc12,0,0,100,0,0,0,-,-,TMEM16A reconf=0;TMEM16A Ca cntr=0;YFP-HEK293 quench=0;ClC-1 inh=0
CCC(CO)NC(=O)C1C=C2c3cccc4[nH]cc(c34)CC2N(C)C1 (stereo not given),0,0,0,0,0,0,-,-,
CCCNC(=O)c1c(N)n(Cc2ccco2)c2nc3ccccc3nc12,0,-,0,0,0,0,-,-,TMEM16A reconf=0;TMEM16A Ca cntr=0;YFP-HEK293 quench=0;ClC-1 inh=0
O=C1NC(=O)C2C1C1(Cl)C(Cl)=C(Cl)C2(Cl)C1(Cl)Cl (stereo not given),-,0,-,-,-,-,-,-,
CCCOC(=O)c1ccc(-[n+]2c(-c3ccccc3)cc(-c3ccccc3)cc2-c2ccccc2)cc1,-,-5.74,100,-,9.3,0,17.7,0,
CN1C[C@H](CO)C[C@@H]2c3cccc4[nH]cc(c34)C[C@H]21,0,0,0,0,0,0,-,-,
O=C(O)c1ccc(-[n+]2c(-c3ccccc3)cc(-c3ccccc3)cc2-c2ccccc2)cc1,-,0,0,-,0,0,-,-,
COc1ccc2[nH]c3c(c2c1)CCN=C3C,-,0,0,-,7.11,0,46.8,-45.5,
Cc1ccc(-c2nc(N(C)C3CCN(C)CC3)c3ccccc3n2)cc1,0,0,0,10.9,0,0,36.6,-68.3,
O=C(c1ccco1)c1cn(Cc2ccc(Cl)cc2)c2ccccc12,0,0,0,0,0,0,18.3,0,
Oc1ccc(O)c2c1C1(Cl)C(Cl)=C(Cl)C2(Cl)C1(Cl)Cl,-,0,-,-,-,-,-,-,
CNC(=S)N(C)CCc1cc2c(c(OC)c1C=C1C(=O)NC(=O)NC1=O)OCO2,0,0,0,0,7.31,0,51.3,-55.8,
CCCCn1c(O)c(C(C)=NCCN2CCCCC2)c(=O)[nH]c1=O,0,0,0,0,0,0,-,-,TMEM16A reconf=0;TMEM16A Ca cntr=0;YFP-HEK293 quench=0;ClC-1 inh=0
CCc1sc(C(=O)N2CCC3(CC2)OCCO3)cc1Br,0,0,100,0,0,0,-,-,TMEM16A reconf=0;TMEM16A Ca cntr=0;YFP-HEK293 quench=0;ClC-1 inh=0
CCC[N+]12CCC(CC1)C(C(O)(c1ccccc1)c1ccccc1)C2 (stereo not given),0,0,0,0,0,0,-,-,
CC1=C(C)CC2(CC1)C(=O)NC(=O)NC2=O,-,0,-,-,-,-,-,-,
CC(C)N1OC2CC1c1nc3ccccc3n1C2 (stereo not given),-,0,25,-,0,0,-,-,TMEM16A reconf=0;TMEM16A Ca cntr=0;YFP-HEK293 quench=0;ClC-1 inh=0
CC(N)C(=O)NC1C2C(=C(O)CC(O)C2O)C(=O)OC1(C)C(Cl)Cl (stereo not given),-,0,-,-,-,-,-,-,
SMILES,IMP-1 inh,ANO1 activ,TMEM16A inh,VIM-2 inhibitor,CHT allo act,CHT inh,CHT act confirm,HEK293 MP dye,others
Cn1c(=O)n(C)c2cc([N+](=O)[O-])c(N3CCNCC3)cc21,0,0,0,0,9.69,0,0,0,
Nc1c([N+](=O)[O-])cc(F)c(N2CCNCC2)c1Br,0,0,0,0,0,0,43.0,-55.3,
Cc1ccccc1NP(=O)(Oc1ccccc1F)Oc1ccccc1F,0,0,0,0,6.29,0,9.9,0,
CC1CCN(C(CC(=O)c2ccccc2)C(=O)c2ccccc2)CC1 (stereo not given),-,0,-,-,-,-,-,-,
CCN(CC)C(=O)N[C@H]1C[C@@H]2c3cccc4[nH]cc(c34)C[C@H]2N(C)C1,0,0,0,0,0,0,-,-,TMEM16A reconf=0;TMEM16A Ca cntr=0;YFP-HEK293 quench=0;ClC-1 inh=0
COc1ccc(-c2cc(-c3ccccc3)[n+](C)c(-c3ccccc3)c2)cc1,0,0,0,0,0,0,34.9,0,
C[n+]1c(-c2ccccc2)cc(CCCCc2cc(-c3ccccc3)[n+](C)c(-c3ccccc3)c2)cc1-c1ccccc1,0,0,0,0,6.81,0,49.7,-63.7,
CC12C=CC(=O)C=C1CCC1C2C(O)CC2(C)C1CCC2(C)O (stereo not given),-,0,-,-,-,-,-,-,
CN1CCN(c2c(F)cc([N+](=O)[O-])c(N)c2Br)CC1,0,0,0,0,6.65,0,45.9,-48.9,
CC(=O)OC1CCC2(C)C3CCC4(C)C(OC(C)=O)CCC4C3C(C)C2(O)C1 (stereo not given),-,0,-,-,-,-,-,-,
BrCC(Br)(Br)Br,-,0,-,-,-,-,-,-,
Cc1ccc(-c2cc(-c3ccc(C)cc3)[n+](-c3ccc(C(=O)O)cc3)c(-c3ccc(C)cc3)c2)cc1,-,0,0,-,0,0,-,-,
COc1cc(/C=C/c2nc3ccccc3c(=O)n2-c2ccc(O)cc2)ccc1O,0,0,0,0,0,0,18.0,0,
Cc1cc(N2CCNCC2)nc2ccccc12,0,0,0,0,7.52,0,59.5,-65.3,
COc1ccc(Cc2nccc3cc(OC)c(OC)cc23)cc1OC,0,0,0,0,8.64,0,58.5,-65.9,
CC12C(C(=O)O)C1(c1ccccc1)C2C(=O)O (stereo not given),-,0,-,-,-,-,-,-,
CN(C)c1cccc2c(C#N)ccc(N(C)C)c12,0,0,0,0,7.77,0,66.2,-69.5,
O=C(NP(=O)(N1CC1)N1CC1)c1cc(I)ccc1I,-,0,-,-,-,-,-,-,
COc1ccc(-n2c(/C=C/c3ccc(O)c(O)c3)nc3ccccc3c2=O)cc1,0,0,0,0,0,0,-,-,

# Screening results: PubChem BioAssay, several laboratories
